Test results from ChEMBL document CHEMBL1649298, “Correlation between vancomycin MIC values and those of other agents against gram-positive bacteria among patients with bloodstream infections caused by methicillin-resistant Staphylococcus aureus” (2009).
Values after ≈ are worked out from the molar mass of the structure shown.

Tests used:
Assay type in all cases: functional
[1] = test system: Staphylococcus aureus; assay: Antibacterial activity against methicillin-resistant Staphylococcus aureus isolated form patient blood measured after 18 to 24 hrs on day 1 isolation by Etest
In short: (§1)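 MRSA bloodstream isolates came from 120 patients at a tertiary care hospital between January 2005 and May 2007. MICs were read by Etest. Each patient's isolates were grouped as day 1 (index) or post-day 1 (subsequent).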

[2] = test system: Staphylococcus aureus; assay: Antibacterial activity against methicillin-resistant Staphylococcus aureus isolated form patient blood measured after 18 to 24 hrs on day 1 post isolation by Etest; in short: as §1
[3] = test system: Staphylococcus aureus; assay: microbe, parasite or virus in culture

Row | Compound | MIC50 [1] | MIC90 [1] | MIC50 [2] | MIC90 [2] | MIC [1] | MIC [2] | MIC [3] | MIC50 [3] | MIC90 [3]
1 | CN[C@H](CC(C)C)C(=O)N[C@H]1C(=O)N[C@@H](CC(N)=O)C(=O)N[C@H]2C(=O)N[C@H]3C(=O)N[C@H](C(=O)N[C@H](C(=O)O)c4cc(O)cc(O)c4-c4cc3ccc4O)[C@H](O)c3ccc(c(Cl)c3)Oc3cc2cc(c3O[C@@H]2O[C@H](CO)[C@@H](O)[C@H](O)[C@H]2O[C@H]2C[C@](C)(N)[C@H](O)[C@H](C)O2)Oc2ccc(cc2Cl)[C@H]1O [VANCOMYCIN] | 1.5 mg/L (≈ 1.04 µM) | 1.5 mg/L (≈ 1.04 µM) | 1.5 mg/L (≈ 1.04 µM) | 2 mg/L (≈ 1.38 µM) | – | – | – | – | –
2 | CCCCCCCCCC(=O)N[C@@H](Cc1c[nH]c2ccccc12)C(=O)N[C@H](CC(N)=O)C(=O)N[C@@H](CC(=O)O)C(=O)N[C@@H]1C(=O)NCC(=O)N[C@@H](CCCN)C(=O)N[C@@H](CC(=O)O)C(=O)N[C@H](C)C(=O)N[C@@H](CC(=O)O)C(=O)NCC(=O)N[C@H](CO)C(=O)N[C@@H]([C@H](C)CC(=O)O)C(=O)N[C@@H](CC(=O)c2ccccc2N)C(=O)O[C@@H]1C | 0.5 mg/L (≈ 0.309 µM) | 0.75 mg/L (≈ 0.463 µM) | 0.5 mg/L (≈ 0.309 µM) | 1 mg/L (≈ 0.617 µM) | 0.13 mg/L (≈ 0.0802 µM) | 0.19 mg/L (≈ 0.117 µM) | 0.13 mg/L (≈ 0.0802 µM) | 0.38 mg/L (≈ 0.234 µM) | 0.75 mg/L (≈ 0.463 µM)
3 | CC(=O)NC[C@H]1CN(c2ccc(N3CCOCC3)c(F)c2)C(=O)O1 [LINEZOLID] | 0.75 mg/L (≈ 2.22 µM) | 1.5 mg/L (≈ 4.45 µM) | 1 mg/L (≈ 2.96 µM) | 1.5 mg/L (≈ 4.45 µM) | 0.38 mg/L (≈ 1.13 µM) | 0.38 mg/L (≈ 1.13 µM) | 0.75 mg/L (≈ 2.22 µM) | 0.75 mg/L (≈ 2.22 µM) | 1 mg/L (≈ 2.96 µM)
4 | CN(C)c1cc(NC(=O)CNC(C)(C)C)c(O)c2c1C[C@H]1C[C@H]3[C@H](N(C)C)C(O)=C(C(N)=O)C(=O)[C@@]3(O)C(O)=C1C2=O [TIGECYCLINE] | 0.19 mg/L (≈ 0.324 µM) | 0.25 mg/L (≈ 0.427 µM) | 0.19 mg/L (≈ 0.324 µM) | 0.25 mg/L (≈ 0.427 µM) | 0.09 mg/L (≈ 0.154 µM) | 0.09 mg/L (≈ 0.154 µM) | 0.09 mg/L (≈ 0.154 µM) | 0.13 mg/L (≈ 0.222 µM) | 0.2 mg/L (≈ 0.341 µM)
